Measurements reported in ChEMBL document CHEMBL1135693, “Solid-phase synthesis of polyamine toxin analogues: potent and selective antagonists of Ca2+-permeable AMPA receptors” (J Med Chem, 2002).

Experiments:
Glutamate receptor 1 [1] = target: T1, Glutamate receptor 1 (Homo sapiens, UniProt P42261); test: Inhibition of the (-80 mV) current elicited by 100 uM glutamate by simultaneous co-application in xenopus oocytes injected with GluR1 flop RNA.; type: cell-based, Oocyte
How it was run: (§1)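 Two-electrode voltage clamp of stage V–VI Xenopus laevis oocytes (collagenase-isolated), injected with 5-30 ng GluR1 flop cRNA, recorded 3-14 days later in Ringer (pH 7.5; low-Ca2+ Ringer for high-current cells).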

[2] = Ratio of Ki value at -40 mV to that of -80 mV was determined; type: functional
Glutamate receptor 1 [3] = target: T1, Glutamate receptor 1; test: Inhibition of the (-40 mV) current elicited by 100 uM glutamate by simultaneous co-application in xenopus oocytes injected with GluR1 flop RNA.; type: cell-based, Oocyte; how it was run: as §1
[4] = Inhibition of the current elicited by 100 uM glutamate by simultaneous co-application of the antagonist in xenopus oocytes injected with a 1:1 mixture of GluR1 flop and GluR2 flop RNA; type: functional, cell-based, Xenopus laevis; conditions: oocyte
How it was run: (§2)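 Xenopus laevis oocytes (stage V–VI) injected with 5-30 ng cRNA, either 1:1 GluR1 flop + GluR2 flop or GluR5(Q) flop. After 3-14 days, two-electrode voltage clamp recordings were made in Ringer pH 7.5 (low-Ca2+ Ringer if currents were high). […] Values are means of two independent measurements in triplicate.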

[5] = Inhibition of the current elicited by 100 uM glutamate by simultaneous co-application of the antagonist in xenopus oocytes injected with a 1:1 mixture of GluR1 flop and GluR2 flop RNA as well as GluR5(Q).; type: functional, cell-based, Xenopus laevis; conditions: oocyte; how it was run: as §2

T1 sequence (P42261 whole entry): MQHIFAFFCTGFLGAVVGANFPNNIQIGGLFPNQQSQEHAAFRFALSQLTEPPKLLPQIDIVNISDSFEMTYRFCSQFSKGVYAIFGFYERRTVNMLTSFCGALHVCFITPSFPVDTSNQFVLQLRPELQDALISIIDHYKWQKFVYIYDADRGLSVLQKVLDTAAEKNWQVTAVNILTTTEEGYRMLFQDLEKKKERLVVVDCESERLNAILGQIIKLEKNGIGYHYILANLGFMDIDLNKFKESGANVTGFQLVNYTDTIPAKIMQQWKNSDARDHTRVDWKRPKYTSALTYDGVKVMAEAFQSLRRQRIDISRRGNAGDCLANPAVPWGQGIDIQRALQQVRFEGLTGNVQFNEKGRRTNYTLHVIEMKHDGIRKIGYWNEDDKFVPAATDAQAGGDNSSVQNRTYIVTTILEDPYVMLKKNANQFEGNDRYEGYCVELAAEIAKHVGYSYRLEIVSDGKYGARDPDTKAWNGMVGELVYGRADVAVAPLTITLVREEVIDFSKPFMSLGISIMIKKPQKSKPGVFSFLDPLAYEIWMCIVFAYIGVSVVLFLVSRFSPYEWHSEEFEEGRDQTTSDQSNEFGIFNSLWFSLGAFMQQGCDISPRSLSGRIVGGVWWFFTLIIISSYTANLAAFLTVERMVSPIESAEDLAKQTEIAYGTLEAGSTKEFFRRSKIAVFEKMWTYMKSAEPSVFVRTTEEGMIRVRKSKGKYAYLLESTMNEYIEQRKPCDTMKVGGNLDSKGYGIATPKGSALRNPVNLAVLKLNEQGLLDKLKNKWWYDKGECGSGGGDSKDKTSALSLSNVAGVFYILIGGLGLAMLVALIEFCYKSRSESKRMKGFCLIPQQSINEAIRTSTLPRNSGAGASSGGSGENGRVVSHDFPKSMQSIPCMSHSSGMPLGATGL

Compound	Ki (Glutamate receptor 1 [1])	Ratio [2]	Ki (Glutamate receptor 1 [3])	Ki [4]	Ki [5]
NCCCNCCCCCCCCNC(=O)C(Cc1ccc(O)cc1)NC(=O)/C=C/c1ccccc1 (configuration not stated)	110 nM	1.5	170 nM	–	–
NCCCNCCCCCCCCNC(=O)C(Cc1ccc(O)cc1)NC(=O)CCc1ccccc1 (configuration not stated)	250 nM	1	254 nM	–	–
CCCC(=O)NC(Cc1ccc(O)cc1)C(=O)NCCCCCNCCCCCCN (configuration not stated)	3.3 nM	86	287 nM	5200 nM	2200 nM
NCCCNCCCCCCCCNC(=O)C(Cc1ccc(O)cc1)NC(=O)c1ccccc1 (configuration not stated)	130 nM	1.9	250 nM	–	–
NCCCNCCCCCCCCNC(=O)C(Cc1ccc(O)cc1)NC(=O)c1ccncc1 (configuration not stated)	64 nM	5.1	330 nM	–	–
CCCC(=O)NC(Cc1ccc(O)cc1)C(=O)NCCCCCCNCCCCCN (configuration not stated)	468 nM	–	> 10000 nM	6400 nM	800 nM
CCCCCC(=O)NC(Cc1ccc(O)cc1)C(=O)NCCCCCCCCNCCCN (configuration not stated)	68 nM	14.7	1000 nM	–	–
NCCCNCCCCCCCCNC(=O)C(Cc1ccc(O)cc1)NC(=O)c1ccccn1 (configuration not stated)	130 nM	1.3	170 nM	–	–
CC(C)(C)C(=O)NC(Cc1ccc(O)cc1)C(=O)NCCCCCCCCNCCCN (configuration not stated)	90 nM	1.6	140 nM	–	–
CCCC(=O)NC(Cc1ccc(O)cc1)C(=O)NCCCCNCCCCCCCN (configuration not stated)	38 nM	3.6	135 nM	> 10000 nM	60 nM
NCCCNCCCCCCCCNC(=O)C(Cc1ccc(O)cc1)NC(=O)C1CCCCC1 (configuration not stated)	78 nM	3.1	240 nM	–	–
CCCC(=O)NC(Cc1ccc(O)cc1)C(=O)NCCCCCCCNCCCCN (configuration not stated)	168 nM	18	3000 nM	1600 nM	290 nM
CCCC(=O)NC(Cc1ccc(O)cc1)C(=O)NCCCNCCCCNCCCN (configuration not stated)	22000 nM	–	170000 nM	> 5000 nM	15 nM
CCCC(=O)NC(Cc1ccc(O)cc1)C(=O)NCCCCCCCCNCCCN (configuration not stated)	65 nM	–	8000 nM	> 10000 nM	250 nM
CCC(=O)NC(Cc1ccc(O)cc1)C(=O)NCCCCCCCCNCCCN (configuration not stated)	100 nM	2.8	280 nM	–	–
CC(=O)NC(Cc1ccc(O)cc1)C(=O)NCCCCCCCCNCCCN (configuration not stated)	220 nM	1.4	300 nM	–	–
NCCCNCCCCCCCCNC(=O)C(Cc1ccc(O)cc1)NC(=O)c1cccnc1 (configuration not stated)	88 nM	2.4	210 nM	–	–
CCCC(=O)NC(Cc1ccc(O)cc1)C(=O)NCCCCCCCCCNCCN (configuration not stated)	410 nM	–	6200 nM	> 10000 nM	2100 nM
NCCCNCCCCCCCCNC(=O)C(Cc1ccc(O)cc1)NC(=O)Cc1ccccc1 (configuration not stated)	110 nM	2.3	250 nM	–	–
